GalR3 antagonist – human GalR3 antagonism | O60755 | HEK293 GalR3-CNG cAMP membrane potential fluorescence; galR3 body fused to GalR1 C-terminus | inhibition, % at 3 µM | hit rate 0.44% among 360,000 | AID 651719;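 active means inhibition above the screen-wide average plus 3 SD, cut at about 13% in these data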;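 further: forskolin and galanin both at EC90 stimulate the cells; cAMP rise reported by CNG channel membrane potential dye signal; 0% = forskolin plus galanin with DMSO and 100% = forskolin alone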
Target sequence (O60755 1-299 limits assumed): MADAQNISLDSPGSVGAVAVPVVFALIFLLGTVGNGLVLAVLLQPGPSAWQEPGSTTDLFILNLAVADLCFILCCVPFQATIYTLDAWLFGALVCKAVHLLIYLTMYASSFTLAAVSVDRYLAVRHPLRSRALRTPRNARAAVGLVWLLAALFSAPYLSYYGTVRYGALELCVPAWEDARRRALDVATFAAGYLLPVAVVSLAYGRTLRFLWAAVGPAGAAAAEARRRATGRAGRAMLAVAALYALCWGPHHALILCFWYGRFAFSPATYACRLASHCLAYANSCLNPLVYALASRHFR
MC4R antagonist – blocks human MC4R cAMP signaling; P32245; MC4R-expressing cells, MTII-stimulated cAMP, LANCE TR-FRET; inhibition, % at 6.5 µM; hit rate 0.48% among 360,000;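 active means inhibition above its plate's cutoff, the mean of tested wells on that plate plus 3 SD, cut at about 29% in these data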;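 further: 0% = Melanotan II alone and 100% = Melanotan II plus saturating MCL0020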
Target sequence (P32245 whole entry, looked up): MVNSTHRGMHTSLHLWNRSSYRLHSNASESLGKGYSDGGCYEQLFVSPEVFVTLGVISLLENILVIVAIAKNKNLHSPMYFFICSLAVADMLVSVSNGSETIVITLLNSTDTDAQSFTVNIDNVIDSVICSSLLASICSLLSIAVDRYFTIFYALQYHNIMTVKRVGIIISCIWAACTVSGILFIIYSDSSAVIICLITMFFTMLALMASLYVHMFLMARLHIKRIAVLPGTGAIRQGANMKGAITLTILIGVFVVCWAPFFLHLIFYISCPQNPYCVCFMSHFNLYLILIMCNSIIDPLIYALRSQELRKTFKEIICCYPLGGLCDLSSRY
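Material – human MC4R-expressing U2OS cells · Repeats – no replicates · Detection – TR-FRET with Eu-cAMP and labeled anti-cAMP, 671 nm · Times – compound 30 min, challenge 1 h, detection 1 h · Compound – single nominal compound dose of 6.5 µM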
Calb FLC – affects C. albicans growth with fluconazole; C. albicans CaCi-2 + fluconazole, Alamar Blue growth, 48 h; growth inhibition, % (concentration not given with the values); hit rate 0.57% among 300,000;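 active means growth inhibition above about 58% in most replicates, limit read from the data, passing the limit was not always enough; inconclusive means exactly half the replicates above a set limit; inactive means most replicates below a set limit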;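 further: all wells also contain fluconazole at 8 µg/ml as a sub-toxic cotreatment; 0% = median of DMSO wells and 100% = median of geldanamycin control wells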
Efflux pump mplx – inhibitors of Candida antifungal efflux pumps expressed in yeast. hit rate 0.44% among 330,000. inhibition, % at 10 µM. S. cerevisiae Candida pump triplex, Nile Red efflux;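 active means plate passing quality check with inhibition over a set limit, or well fluorescence over plate mean plus 4 SD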;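 further: Nile Red retained in pooled yeast measured as flow cytometry median fluorescence; 0% = buffer negative control and 100% = Enniatin B positive control; higher means more Nile Red kept so more efflux inhibition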
MC4R ag barr – agonists of human melanocortin 4 receptor (MC4R) beta-arrestin. activation, % at 8.9 µM. hit rate 0.98% among 360,000. P32245. U2OS MC4R beta-arrestin complementation, luminescence; percent of melanotan II response, DMSO zero;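 active means activation above a per-plate cutoff, the mean activation of sample wells on that plate plus 3 SD, cut at about 8% in these data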
TAG inh – triacylglycerol accumulation inhibition. hit rate 0.66% among 230,000. H9c2 cells, Nile Red lipid (TAG) fluorescence; cells loaded with 200 µM oleic acid. inhibition, % at 12.5 µM;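 active means pattern-corrected inhibition of lipid staining of at least 50% with the nuclear-stain viability signal not falling by more than 50%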;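 further: 0% = DMSO wells and 100% = triacsin C control wells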
GalR3 conf – GalR3 (human) antagonism, confirmation; shares compounds with GalR3 antagonist; HEK293 GalR3 CNG cAMP biosensor, membrane potential fluorescence; galR3 fused to GalR1 carboxy tail; challenged with forskolin and galanin at EC90; inhibition, % at 3 µM; hit rate 59% among 1,600;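 active means inhibition above the primary screen's cutoff, the mean inhibition of all screened compounds plus 3 SD, cut at about 13% in these data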;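 further: 0% = forskolin plus galanin and 100% = forskolin alone with DMSO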
CNG parental – parental cell agonism counter-screen for GalR3 antagonists | shares compounds with GalR3 antagonist | HEK293-CNG parental cells, cAMP membrane potential fluorescence; normalised: DMSO wells 0%, forskolin wells 100% | activation, % at 3 µM | hit rate 10% among 1,600 | AID 652268; in the data active means activation above about 1.3%
An asterisk follows results filed as active; ? = inconclusive; . = not tested or not shown. Sampled rows, rich in hits. Any-hit rate of the full collection: about 2.9%.

SMILES	GalR3 antagonist	MC4R antagonist	Calb FLC	Efflux pump mplx	MC4R ag barr	TAG inh	GalR3 conf	CNG parental
OCCC1CN(Cc2cnc(-c3ccc(Cl)cc3)nc2)CCN1C1CCCCC1 (stereo not given)	83*	0	1	0	0	17	13*	0
COCCCNC(=O)c1ccc2sc([C@@H]3O[C@H](CO)[C@H](O)[C@H](O)[C@H]3O)nc2c1	-7	-1	.	.	2	3	.	.
COc1ccc(OC)c(CCNC(=O)C(C)n2nc(C)c3c(C)n(-c4ccc(C)cc4)nc3c2=O)c1 (stereo not given)	50*	-4	-15	0	-2	.	91*	0
Cc1nc(N2N=C(c3ccc(Cl)cc3)CC2c2ccco2)sc1C(=O)N(C)C (stereo not given)	21*	16	-28	0	-1	-3	7	1
O=C(NNC(=O)c1cccc(S(=O)(=O)Nc2ccccc2F)c1)c1ccncc1	-4	14	.	.	1	1	.	.
O=[N+]([O-])c1cccc(COc2ccc(CO)cc2)c1	-6	.	.	.	.	.	.	.
O=C(Oc1ccccc1/C=C\C(=O)c1cc2ccccc2o1)c1cccc(F)c1	-2	-1	2	0	-1	.	.	.
OCCN1CCN(CC(O)COc2ccc(Cl)cc2)CC1 (stereo not given)	-2	-1	-7	0	-3	15	.	.
Cn1c(C(=O)NN)cc2cc(Oc3ccccc3)ccc21	60*	15	-91	0	0	.	44*	0
COc1cc(/C=N/NC(N)=O)cc(Br)c1OCc1ccccc1C	3	-2	-9	0	1	8	.	.
CC(C)CC1O[C@@H](C)[C@@H]2CN3CCc4c([nH]c5ccccc45)[C@@H]3C[C@@H]2N1C (stereo not given in full)	-5	.	.	.	.	.	.	.
O=C(Cc1cccs1)Nc1nnc(SCC(=O)NC2CCCCC2)s1	-6	-3	-9	0	-1	11	.	.
COc1ccc(NS(=O)(=O)c2ccc3c(c2)OCCO3)cc1OC	99*	6	1	0	0	.	53*	0
COCC(C)n1c(SCC(=O)Nc2cccnc2Cl)nc2ccccc2c1=O (stereo not given)	-5	-5	.	.	0	2	.	.
COc1cc2c(cc1OC)-c1cc(Nc3ccc4c(c3)OCCO4)nc(=O)n1CC2	59*	-16	-3	0	-1	9	57*	0
CC(C)(C)N1C(=O)[C@H]2[C@@H](c3ccc(Br)cc3)N3C(=O)N(c4ccccc4)C(=O)[C@@]3(Cc3ccccc3)[C@H]2C1=O	.	13	5	0	2	.	2	-1
CC(CCCC(C)(C)O)NC(=O)c1cc(COc2ccc3ncccc3c2)on1 (stereo not given)	15*	8	26	0	-1	-2	50*	0
CC(C)c1ccc(/C=C/C(=O)NC(=S)Nc2ccc(CN3CCOCC3)cc2)cc1	46*	14	-8	0	1	.	75*	22*
N/C(=N\OC(=O)c1cccc(Cl)c1)c1cccnc1	.	4	-1	0	-2	11	8	1
CN(C(=O)c1ccc(S(=O)(=O)c2cccc(Cl)c2)c([N+](=O)[O-])c1)C1CCCCC1	22*	16	-2	0	1	.	-2	0
CC1(C(=O)NCc2ccccc2)CSCC(=O)N1CC(F)(F)F (stereo not given)	-6	.	.	.	.	.	.	.
Cc1nc2sc(C(=O)c3ccccc3)c(N)c2c(C)c1C	13*	17	-50	0	0	-25	2	0
CN1CCN(C2=C(NS(=O)(=O)c3cccs3)C(=O)c3ccccc3C2=O)CC1	4	-22	23	0	-2	16	.	.
O=C(N[C@H](C(=O)N1CCC[C@H]1C(=O)NCCc1ccccc1Cl)c1ccccc1)C1CC1	-7	.	.	.	.	.	.	.
CCS(=O)(=O)c1ncc(Cl)c(C(=O)Nc2ccc(C)cc2)n1	-8	0	2	0	0	.	.	.
SMILES	GalR3 antagonist	MC4R antagonist	Calb FLC	Efflux pump mplx	MC4R ag barr	TAG inh	GalR3 conf	CNG parental
O=S(=O)(NCC1CCCO1)c1ccc(-c2ccc(S(=O)(=O)NCC3CCCO3)cc2)cc1 (stereo not given)	97*	11	20	0	-3	-38	106*	-1
COc1ccccc1C(=O)Nc1cc2c(cc1C(=O)O)OCCCO2	13*	5	-2	0	0	.	3	0
O=C(NS(=O)(=O)c1cccc(F)c1)[C@H]1O[C@@H](n2ccc(=O)[nH]c2=O)[C@H](O)[C@@H]1O	-5	.	.	.	.	.	.	.
Cc1noc(C)c1-c1ccc(C(=O)NCCN2CCOCC2)c2occc12	3	1	.	.	0	33	.	.
NCCOc1ccc(C23CC4CC(CC(C4)C2)C3)cc1	27*	-4	-12	0	3	98	28*	14*
COc1cccc(CNCc2ccc(OC)cc2OC)c1	-7	10	-9	0	-1	9	.	.
COc1ccc(-c2cnc(C(N)=O)c(=O)[nH]2)cc1	2	1	.	.	0	-3	.	.
Cn1nc(C(C)(C)C)cc1C(=O)NCc1cc(F)cc2c1OCOC2	95*	8	-8	0	-1	-19	111*	0
O=C(CSc1nc2ccccc2o1)Nc1ccc(N2CCOCC2)c(Cl)c1	92*	11	11	0	-3	.	109*	0
CCOC(=O)C1=CCN(S(C)(=O)=O)C1c1ccc(Cl)cc1 (stereo not given)	-5	.	.	.	.	.	.	.
CCCCNC(=O)c1nc(C2CCN(S(=O)(=O)c3ccccc3C(F)(F)F)CC2)oc1-c1ccccc1	-7	.	.	.	.	.	.	.
C/C(=N\O)c1ccco1	.	1	.	0	-2	17	3	0
C/C(CCC1CC(C)(C)OC1=O)=N\NC(N)=S (stereo not given)	13*	-3	-9	0	1	-18	-1	0
O=S(=O)(Nc1nc2ccccc2nc1NCC1CCCO1)c1ccccc1 (stereo not given)	3	10	38	0	0	3	.	.
CCOc1ccc(S(=O)(=O)Nc2nc3ccccc3nc2N2CCN(C)CC2)cc1	20*	-9	-3	0	2	28	17*	0

Screening results: PubChem, several laboratories
